The results in this text go back to ChEMBL document CHEMBL4261533, “Identification of potent cholecystokinin-B receptor antagonists: synthesis, molecular modeling and anti-cancer activity against pancreatic cancer cells” (Medchemcomm, 2017).

Active and inactive are the calls of the source. The rule behind the calls is not given here.

As usually defined, the inhibition is the change of the read-out against control, counted positive when it falls. The IC50 is the concentration at which inhibition is half-maximal.

Experiment [1] concerns the target T1, Gastrin/cholecystokinin type B receptor (Mus musculus) (UniProt P56481).
T1 sequence (whole entry): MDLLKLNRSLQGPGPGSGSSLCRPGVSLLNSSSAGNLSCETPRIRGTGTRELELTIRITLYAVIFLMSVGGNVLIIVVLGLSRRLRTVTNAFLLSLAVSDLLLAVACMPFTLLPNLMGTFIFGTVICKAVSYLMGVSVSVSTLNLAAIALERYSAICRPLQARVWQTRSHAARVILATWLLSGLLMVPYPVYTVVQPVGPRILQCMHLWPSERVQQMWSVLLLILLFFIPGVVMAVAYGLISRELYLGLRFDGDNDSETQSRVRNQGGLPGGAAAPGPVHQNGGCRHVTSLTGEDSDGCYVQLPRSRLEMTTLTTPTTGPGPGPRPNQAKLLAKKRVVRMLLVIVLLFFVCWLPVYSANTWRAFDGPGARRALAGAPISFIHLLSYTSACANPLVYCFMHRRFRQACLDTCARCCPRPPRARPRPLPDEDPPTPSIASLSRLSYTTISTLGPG
The experiment is described as follows: Inhibition of CCK-B receptor in lumen perfused albino mouse stomach assessed as reduction in boc-pentagastrin-induced gastric acid secretion at 100 nM after 45 mins relative to control. The class given is functional. A digest of the protocol: (§1)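 Whole stomach excised from albino mice (25–30 g), lumen-perfused in an organ bath. Effluent pH monitored continuously with a pH probe. Acid output driven by sub-maximal Boc-pentagastrin (10 nM), measured before and 45 min after incubation with test compound. Percentage inhibition calculated.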

Experiment [2] deals with T1, Gastrin/cholecystokinin type B receptor (Mus musculus). Kind of experiment: Inhibition of CCK-B receptor in lumen perfused albino mouse stomach assessed as reduction in boc-pentagastrin-induced gastric acid secretion after 45 mins relative to control. Type of experiment: functional. A digest of the protocol:
as §1

The target in experiment [3] is T2, Gastrin/cholecystokinin type B receptor (Rattus norvegicus, UniProt P30553).
T2 sequence (P30553 whole entry): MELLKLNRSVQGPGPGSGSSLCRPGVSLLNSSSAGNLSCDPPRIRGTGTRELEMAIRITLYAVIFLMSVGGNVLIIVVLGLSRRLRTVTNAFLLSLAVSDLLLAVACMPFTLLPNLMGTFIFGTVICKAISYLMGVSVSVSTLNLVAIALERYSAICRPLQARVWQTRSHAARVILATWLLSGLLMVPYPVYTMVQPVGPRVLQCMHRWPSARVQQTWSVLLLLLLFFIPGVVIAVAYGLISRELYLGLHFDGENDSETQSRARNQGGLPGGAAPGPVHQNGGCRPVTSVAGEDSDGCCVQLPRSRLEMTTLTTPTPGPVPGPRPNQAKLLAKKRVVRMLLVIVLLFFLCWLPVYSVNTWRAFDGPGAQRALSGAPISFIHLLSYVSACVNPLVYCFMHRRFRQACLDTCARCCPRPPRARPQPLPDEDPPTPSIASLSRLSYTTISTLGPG
Kind of experiment: Displacement of [125I]-BH-CCK-8 from CCK-B receptor in rat cerebral cortex plasma membrane after 1 hr by liquid scintillation counting method. Type of experiment: cell membranes. The gist of the method: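 Rat cerebral cortex plasma membrane (100 μg per tube), receptor solubilized in detergent. Non-specific binding defined with 1 μM unlabeled CCK-8s. Bound and free ligand separated on filter mats, counted by liquid scintillation. IC50 by non-linear least-squares fitting.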

The test system of experiment [4] is MIA PaCa-2. The experiment is described as follows: Cytotoxicity against human MIAPaCa2 cells assessed as reduction in cell viability after 24 hrs by MTT assay. The class given is functional, cell-based. Conditions: MIA PaCa-2, 24 h. A digest of the protocol:
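MiaPaca-2 cells seeded at 1000/well, incubated 24 h at 37 °C, 5% CO2, then exposed to varying compound concentrations in 200 μL standard growth medium for 24 h. MTT (5 mg/mL stock in PBS) added for 4 h at 37 °C. Formazan dissolved in DMSO, absorbance read at 540 nm. IC50 taken from dose–response graphs.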
(In general: Formazan colour is commonly taken as a measure of viable cells.)

Experiment [5] addresses T1, Gastrin/cholecystokinin type B receptor (Mus musculus). The experiment is described as follows: Inhibition of CCK-B receptor in lumen perfused albino mouse stomach assessed as reduction in boc-pentagastrin-induced gastric acid secretion at 1 uM after 45 mins relative to control. The class given is functional. The gist of the method: as §1
In experiment [6] the test system is MIA PaCa-2. Kind of experiment: Inhibition of boc-pentagastrin-induced cell proliferation in human MIAPaCa2 cells at 1 to 10 uM up to 120 hrs by MTT assay. Type of experiment: functional, cell-based. The gist of the method:
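MiaPaca-2 cells seeded at 4000/well in 10% FCS-DMEM, then made quiescent for 24 h in incomplete medium. Boc-pentagastrin and/or antagonist (1 or 10 μM) added in incomplete medium; medium with the same concentrations replaced daily. MTT read after 48–120 h, absorbance at 540 nm. DMSO control at each time point set as 100%.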

Experiment [7] has as its target T1, Gastrin/cholecystokinin type B receptor (Mus musculus). Kind of experiment: Inhibition of CCK-B receptor in lumen perfused albino mouse stomach assessed as reduction in boc-pentagastrin-induced gastric acid secretion at 300 nM after 45 mins relative to control. Type of experiment: functional. The gist of the method: as §1
The test system of experiment [8] is MIA PaCa-2. The experiment is described as follows: Cytotoxicity against human MIAPaCa2 cells assessed as reduction in cell viability at 1 to 10 uM after 72 hrs by MTT assay. Type of experiment: functional, cell-based.
Experiment [9] concerns the target T3, Gastrin/cholecystokinin type B receptor (Homo sapiens, UniProt P32239).
T3 sequence (P32239 whole entry): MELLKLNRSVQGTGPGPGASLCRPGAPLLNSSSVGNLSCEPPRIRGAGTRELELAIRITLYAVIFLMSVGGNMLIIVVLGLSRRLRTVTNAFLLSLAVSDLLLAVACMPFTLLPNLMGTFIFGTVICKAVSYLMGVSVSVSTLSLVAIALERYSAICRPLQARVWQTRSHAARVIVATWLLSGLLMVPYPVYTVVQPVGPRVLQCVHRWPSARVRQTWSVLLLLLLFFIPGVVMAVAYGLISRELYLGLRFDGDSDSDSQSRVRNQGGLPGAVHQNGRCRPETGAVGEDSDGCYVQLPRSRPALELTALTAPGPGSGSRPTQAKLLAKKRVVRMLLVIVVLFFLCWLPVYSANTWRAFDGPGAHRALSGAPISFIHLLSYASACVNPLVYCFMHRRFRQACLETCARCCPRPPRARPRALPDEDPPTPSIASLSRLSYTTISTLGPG
Kind of experiment: Displacement of [125I]-gastrin17 from CCK-B receptor (unknown origin).

For `CCOc1ccc(-n2c(N/N=C3\C(=O)Nc4ccccc43)nc3ccccc3c2=O)cc1`, the inhibition is 48% in experiment [1] and “Dose-dependent effect” in experiment [2]. Also, the IC50 in experiment [3] turned out to be 17.4 nM; in the experiment with MIA PaCa-2 [4], 80 µM.
On the same counts, the results for `O=C1Nc2ccccc2/C1=N/Nc1nc2ccccc2c(=O)n1-c1cccc(Cl)c1` are 58%, “Dose-dependent effect”, 384 nM and 92 µM.
For the molecule `O=C(O)c1cccc(NC(=S)NNc2nc3ccccc3c(=O)n2-c2ccccc2)c1`, the inhibition was 48% in experiment [5] and “Dose-dependent effect” in [2]. For the same molecule, the half-maximal inhibitory concentration (IC50) in experiment [3] came out at 975 nM; with MIA PaCa-2 [4], 180 µM.
Turning to `O=C1Nc2ccccc2/C1=N/Nc1nc2ccccc2c(=O)n1-c1cccc(Br)c1`, the inhibition in experiment [1] is 62%; in experiment [2], “Dose-dependent effect”. Besides, the values for the IC50 (in experiment [3]; in the experiment on MIA PaCa-2 [4]) were 19.5 nM and 200 µM, respectively.
On the same counts, the results for `CCOc1ccc(-n2c(NNC(=S)Nc3ccc(Cl)cc3)nc3ccccc3c2=O)cc1` are 58%, “Dose-dependent effect”, 11.5 nM and 250 µM.
With `O=C(O)c1cccc(NC(=S)NNc2nc3ccccc3c(=O)n2-c2cccc(Br)c2)c1`, the inhibition in experiment [1] is 62%; in experiment [2], “Dose-dependent effect”. For the same molecule, the IC50 in [3] is 8.64 nM; with MIA PaCa-2 [4], 150 µM.
For `CCOc1ccc(-n2c(NNC(=S)Nc3cccc(C(=O)O)c3)nc3ccccc3c2=O)cc1`, the inhibition in experiment [1] was 58%; in experiment [2], “Dose-dependent effect”. For the same molecule, the IC50 in [3] amounted to 0.66 nM; with MIA PaCa-2 [4] it was 280 µM.
On the same counts, the results for `CCOc1ccc(NC(=S)NNc2nc3ccccc3c(=O)n2-c2ccc(Cl)cc2)cc1` are 53%, “Dose-dependent effect”, 9.71 nM and 80 µM.
As for `O=C(O)c1cccc(NC(=S)NNc2nc3ccccc3c(=O)n2-c2ccc(Br)cc2)c1`, the values for the inhibition in experiment [1] and in experiment [2] were 39% and “Dose-dependent effect”, respectively. Besides, the figures for the IC50 (in experiment [3]; with MIA PaCa-2 [4]) were 0.2 nM and 200 µM, respectively.
`Cc1ccc(-n2c(N/N=C3\C(=O)Nc4ccccc43)nc3ccccc3c2=O)cc1`: in the experiment with MIA PaCa-2 [6], the inhibition result was “Active”. Further, the inhibition in experiment [7] was 67%; in experiment [2], “Dose-dependent effect”. In addition, in the experiment on MIA PaCa-2 [8], the outcome was Active. Further, the IC50 in [3] stood at 56.5 nM; with MIA PaCa-2 [4] it was 10 µM.
`CNc1cccc(NC(=O)NC2N=C(c3ccccn3)c3ccccc3N(CC(=O)C(C)(C)C)C2=O)c1` (stereo not drawn) registered an IC50 in [9] of 0.1 nM.
As to `CCOc1ccc(-n2c(NNC(=S)Nc3ccc(Br)cc3)nc3ccccc3c2=O)cc1`, the inhibition result in the experiment on MIA PaCa-2 [6] is “Active”. Moreover, the inhibition is 39% in experiment [1] and “Dose-dependent effect” in [2]. Besides, the result in the experiment on MIA PaCa-2 [8] was Active. In addition, the values for the IC50 (in [3]; in the experiment with MIA PaCa-2 [4]) were 2 nM and 10 µM, respectively.
Consider `Cc1cccc(NC(=O)NC2N=C(c3ccccc3)c3ccccc3N(C)C2=O)c1` (stereo not drawn), for which the IC50 in the experiment with MIA PaCa-2 [4] turned out to be 0.0018 µM.
Turning to `O=C1Nc2ccccc2/C1=N/Nc1nc2ccccc2c(=O)n1-c1ccc(Cl)cc1`, the inhibition in experiment [1] is 58%; in [2], “Dose-dependent effect”. Also, the IC50 with MIA PaCa-2 [4] was found to be 100 µM.
